For data set [1], the system named is Candida albicans. In words: Antibiofilm activity in Candida albicans SC5314 assessed as appearance of yeast form of fungal cells at 0.27 microg/ml measured after 24 hrs by inverted microscopic analysis. As to conditions: dose 0.27 µg/ml. It counts as functional, organism-based. An outline of the steps: (§1)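 Log-phase C. albicans in RPMI1640+10% FBS at 1×10^5 CFU/mL allowed to adhere in 24-well plates for 90 min at 30 °C; unattached medium removed. 1 mL medium with drug (0.27, 0.53, 1.06 µg/mL) or without drug added; 24 h at 30 °C. Biofilm stained with crystal violet 30 min, washed 3× with PBS, viewed by inverted microscope.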

Data set [2] has as its system Candida albicans. Kind of data set: Antifungal activity against Candida albicans assessed as inhibition of mycelia formation at 0.53 microg/ml measured after 4 to 8 hrs by inverted microscopic analysis. Format: functional, organism-based. As to conditions: dose 0.53 µg/ml, time 4-8 hrs. An outline of the steps: (§2)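 Hyphae were induced in SD+10% FBS or in Spider medium. Log-phase cells at 1×10^5 CFU/mL final, 1 mL per well in 24-well plates, 3 wells per group. Drug at 0.27, 0.53 or 1.06 µg/mL, fluconazole, or no-drug control. Incubated at 30 °C; hyphal formation observed and photographed by inverted microscope at 4 h and 8 h.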

The test system of data set [3] is Candida albicans. Kind of data set: Antifungal activity against Candida albicans assessed as increase in yeast fungal cells at 0.27 to 1.06 microg/ml measured after 4 to 8 hrs by inverted microscopic analysis. It counts as functional, organism-based. As to conditions: dose 0.27-1.06 µg/ml, time 4-8 hrs. The essentials: as §2
Data set [4] has as its system Candida albicans. In words: Antifungal activity against Candida albicans SC5314 assessed as inhibition of fungal growth measured up to 48 hrs by time-killing curve analysis. It counts as functional, organism-based. An outline of the steps: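 Log-phase cells at 1×10^5 CFU/mL in SDB, 10 mL per group. Drug at 0.27, 0.53 or 1.06 µg/mL, plus fluconazole and untreated controls. Shaken 150 r/min at 30 °C. Samples taken at 0, 4, 8, 12, 24, 36 and 48 h and read at A630, triplicate wells. Absorbance plotted against time.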

The test system of data set [5] is Candida albicans. In words: Antifungal activity against Candida albicans assessed as increase in pseudomycelial fungal cells at 0.27 to 1.06 microg/ml measured after 4 to 8 hrs by inverted microscopic analysis. Format: functional, organism-based. As to conditions: dose 0.27-1.06 µg/ml, time 4-8 hrs. An outline of the steps:
as §2

Data set [6] deals with Candida albicans. In words: Antibiofilm activity in Candida albicans SC5314 assessed as sparse distribution of fungal cells at 0.53 microg/ml measured after 24 hrs by inverted microscopic analysis. It counts as functional, organism-based. As to conditions: dose 0.53 µg/ml. An outline of the steps:
as §1

Data set [7] relates to Candida albicans. Kind of data set: Induction of morphological changes in Candida albicans assessed as loose distribution of cytoplasm at 0.53 microg/ml incubated for 16 to 24 hrs by transmission electron microscopic analysis. Format: functional, organism-based. As to conditions: dose 0.53 µg/ml, time 16-24 hrs. An outline of the steps: (§3)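 C. albicans at 5×10^5 CFU/mL in SDB shaken with drug (0.27, 0.53, 1.06 µg/mL), fluconazole or no drug at 30 °C, 150 r/min, for 16-24 h. Pellets washed with PBS and fixed in cold 3% paraformaldehyde/2.5% glutaraldehyde at 4 °C, then 1% OsO4. Dehydrated in acetone and embedded in Epon-812. 60-90 nm sections stained with uranyl acetate and lead citrate, imaged by TEM.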

Data set [8] concerns Candida albicans. Kind of data set: Antifungal activity against Candida albicans SC5314 assessed as inhibition of fungal growth measured after 36 hrs by time-killing curve analysis. It counts as functional, organism-based. An outline of the steps:
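Log-phase C. albicans at 1×10^5 CFU/mL in SDB, 10 mL cultures with drug (0.27, 0.53, 1.06 µg/mL), fluconazole or no drug. Shaken at 150 r/min, 30 °C. Samples taken at 0, 4, 8, 12, 24, 36 and 48 h for absorbance at 630 nm, triplicate wells. Absorbance plotted against time.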

The subject of data set [9] is Candida albicans. Kind of data set: Induction of morphological changes in Candida albicans assessed as blurred boundary between cell wall and cell membrane at 0.53 to 1.06 microg/ml incubated for 16 to 24 hrs by transmission electron microscopic analysis. As to conditions: dose 0.53-1.06 µg/ml, time 16-24 hrs. Format: functional, organism-based. The essentials:
as §3

For data set [10], the system named is Candida albicans. Kind of data set: Antifungal activity against Candida albicans assessed as inhibition of yeast state o mycelium state transformation at 0.27 to 1.06 microg/ml measured after 4 to 8 hrs by inverted microscopic analysis. It counts as functional, organism-based. As to conditions: dose 0.27-1.06 µg/ml, time 4-8 hrs. An outline of the steps:
as §2

The test system of data set [11] is Candida albicans. In words: Induction of morphological changes in Candida albicans assessed as unclear cell membrane outline at 0.53 to 1.06 microg/ml incubated for 16 to 24 hrs by transmission electron microscopic analysis. It counts as functional, organism-based. As to conditions: dose 0.53-1.06 µg/ml, time 16-24 hrs. An outline of the steps:
as §3

Data set [12] has as its system Candida albicans. In words: Induction of morphological changes in Candida albicans assessed as effect on cytoplasmic morphology at 0.53 to 1.06 microg/ml incubated for 16 to 24 hrs by transmission electron microscopic analysis. Format: functional, organism-based. As to conditions: dose 0.53-1.06 µg/ml, time 16-24 hrs. The essentials: as §3
The subject of a further data set is Cell membrane. In words: Induction of cell membrane permeability in Candida albicans assessed as increase in fluorescence intensity by multifunctional enzymatic assay. It counts as subcellular.
Data set [13] relates to Candida albicans. Kind of data set: Induction of morphological changes in Candida albicans assessed as normal cell wall appearance at 0.53 microg/ml incubated for 16 to 24 hrs by transmission electron microscopic analysis. It counts as functional, organism-based. As to conditions: dose 0.53 µg/ml, time 16-24 hrs. The essentials: as §3
Data set [14] has as its system Candida albicans. Kind of data set: Antifungal activity against Candida albicans assessed as sparse distribution of fungal cells at 0.27 to 1.06 microg/ml measured after 4 to 8 hrs by inverted microscopic analysis. As to conditions: dose 0.27-1.06 µg/ml, time 4-8 hrs. It counts as functional, organism-based. The essentials:
as §2

Data set [15] relates to Candida albicans. Kind of data set: Induction of morphological changes in Candida albicans assessed as blurred spacing between cell wall and cell membrane at 0.53 microg/ml incubated for 16 to 24 hrs by transmission electron microscopic analysis. Format: functional, organism-based. As to conditions: dose 0.53 µg/ml, time 16-24 hrs. The essentials:
as §3

Data set [16] relates to Candida albicans. In words: Antifungal activity against Candida albicans assessed as reduction in invasion ability at 0.27 to 1.06 microg/ml measured after 4 to 8 hrs by inverted microscopic analysis. Format: functional, organism-based. As to conditions: dose 0.27-1.06 µg/ml, time 4-8 hrs. An outline of the steps: as §2
Data set [17] has as its system Candida albicans. Kind of data set: Induction of morphological changes in Candida albicans assessed as effect on cytoplasmic structure at 0.53 to 1.06 microg/ml incubated for 16 to 24 hrs by transmission electron microscopic analysis. Format: functional, organism-based. As to conditions: dose 0.53-1.06 µg/ml, time 16-24 hrs. An outline of the steps: as §3
Data set [18] deals with Candida albicans. Kind of data set: Antibiofilm activity in Candida albicans SC5314 assessed as decrease in number of mycelia at 0.27 microg/ml measured after 24 hrs by inverted microscopic analysis. As to conditions: dose 0.27 µg/ml. Format: functional, organism-based. An outline of the steps: as §1
Data set [19] relates to Candida albicans. In words: Antibiofilm activity in Candida albicans SC5314 assessed as appearance of fungal cells in pseudomycelial shape with few mycelia measured after 24 hrs by inverted microscopic analysis. As to conditions: dose 0.27-1.06 µg/ml. Format: functional, organism-based. The essentials:
as §1

The test system of data set [20] is Candida albicans. Kind of data set: Induction of morphological changes in Candida albicans assessed as cell enlargement at 0.53 to 1.06 microg/ml incubated for 16 to 24 hrs by transmission electron microscopic analysis. It counts as functional, organism-based. As to conditions: dose 0.53-1.06 µg/ml, time 16-24 hrs. The essentials:
as §3

The subject of another data set is 16HBE14o-. In words: Cytotoxicity against human 16HBE14o- cells assessed as reduction in cell viability at <=4 microg/ml incubated for 48 hrs by CCK8 assay. Format: toxicity, cell-based. As to conditions: dose < 4 µg/ml. The essentials:
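16HBE cells in RPMI1640 with 10% FBS and 1% antibiotics, seeded in 96-well plates and attached for 24 h at 37 °C. Drug serially diluted 5-fold from 100 µg/mL in complete medium, with growth and blank controls. Exposure 48 h, then viability read with CCK8 reagent.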

For data set [21], the system named is Candida albicans. In words: Antibiofilm activity in Candida albicans SC5314 assessed as appearance of fungal cells in yeast shape with few mycelia measured after 24 hrs by inverted microscopic analysis. Format: functional, organism-based. As to conditions: dose 0.27-1.06 µg/ml. An outline of the steps: as §1

Calls of active or inactive are those of the source. The rule behind the calls is not given here.

As for `O=C(Cn1cc(COC(Cn2ccnc2)c2ccc(Cl)cc2Cl)nn1)c1ccc2ccccc2c1` (stereo not drawn), the result in the data set on Candida albicans [1], in the data set with Candida albicans [3], in the data set with Candida albicans [4], with Candida albicans [5], with Candida albicans [6] and with Candida albicans [7] was Active. Besides, the result in the data set on Candida albicans [9], in the data set with Candida albicans [11], in the data set with Candida albicans [12], in the data set with Candida albicans [13], with Candida albicans [14] and in the data set with Candida albicans [15] was Active. Besides, the outcome in the data set on Candida albicans [17], in the data set with Candida albicans [18] and in the data set on Candida albicans [20] was Active. For the same compound, the Activity entry in the data set with Candida albicans [2] is “Active; Better Than That Of Fluconazole Group”; with Candida albicans [8], “Dose-dependent-effect”; in the data set on Candida albicans [10], “Active; Better Than That Of Fluconazole Group”; in the data set with Cell membrane, “Dose-dependent-effect; Better Than That Of Fluconazole Group”; with Candida albicans [16], “Active; Better Than That Of Fluconazole Group”; in the data set on Candida albicans [19] it was “Dose-dependent-effect”. Also, the Activity entry in the data set on 16HBE14o- was “Non-toxic”; in the data set with Candida albicans [21], “Dose-dependent-effect”.

Values taken from ChEMBL document CHEMBL6177924, “Synthesis and antifungal evaluation of new azole derivatives containing 1,2,3-triazole” (RSC Med Chem, 2025).
